Data: ChEMBL document CHEMBL4382256, “Design and Synthesis of Marine Phidianidine Derivatives as Potential Immunosuppressive Agents” (J Med Chem, 2018)
Activity calls are given as the source filed them. The rule behind the calls is not given here.

Columns and labels:
[1] = Cytotoxicity against BALB/c mouse splenocytes after 48 hrs by CCK-8 assay; assay type: cell-based, Splenocyte
In short: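 Fresh female BALB/c splenocytes (1×10^6 cells), RBC-depleted with ammonium chloride, cultured in triplicate in RPMI 1640/10% FBS with penicillin/streptomycin at 37 °C, 5% CO2 for 48 h with or without compound (DMSO stock diluted in medium). CCK-8 added, 6-8 h further incubation, absorbance 450 nm (570 nm calibration). CC50 from log(inhibitor) vs normalized response non-linear fit.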

Splenocyte [2] = assay: (§1) Immunosuppressive activity in BALB/c mouse splenocytes assessed as inhibition of LPS-stimulated B-cell proliferation by measuring [3H]-thymidine uptake preincubated for 48 hrs followed by LPS stimulation and [3H]-thymidine addition for 8 hrs measured after 48 hrs by beta-scintillation counting analysis; assay type: functional, cell-based
In short: (§2)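 Female BALB/c splenocytes (5×10^5 cells), triplicate, with or without compound, stimulated with Con A 5 μg/ml (T cells) or LPS (E. coli 055:B5) 10 μg/ml (B cells). Culture 48 h at 37 °C, 5% CO2. Pulsed 8 h with 0.5 μCi/well [3H]thymidine, harvested to glass fiber filters, beta scintillation counted. IC50 from log(inhibitor) vs normalized response non-linear fit.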

Splenocyte [3] = assay: as §1, with “concanavalin A stimulated T-cell” for “LPS-stimulated B-cell”, “concanavalin A” for “LPS”; assay type: functional, cell-based; in short: as §2
Mus musculus [4] = species on record: Mus musculus; assay: Immunosuppressive activity in BALB/c mouse CD19-positive B cells assessed as increase in anti-IgM/CD40 stimulated IL-10 levels at 1 to 10 uM after 24 hrs by ELISA; assay type: functional
In short: (§3)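 Purified splenic CD19+ B cells (negative selection, >98% pure) stimulated with F(ab')2 anti-IgM (10 μg/ml) plus anti-CD40 (1 μg/ml), with or without compound at 10, 3 and 1 μM, 24 h. Supernatant IL-6 and IL-10 measured by mouse ELISA kits.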

Mus musculus [5] = species on record: Mus musculus; assay: Immunosuppressive activity in BALB/c mouse CD19-positive B cells assessed as inhibition of anti-IgM/CD40 stimulated cell proliferation at 1 to 10 uM after 48 hrs by [3H]-thymidine uptake assay; assay type: functional
In short: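 CD19+ B cells purified from BALB/c spleen by negative selection (purity >98%). Stimulated with F(ab')2 anti-mouse IgM (10 μg/ml) plus hamster anti-mouse CD40 (1 μg/ml), with or without compound at 10, 3 and 1 μM, 48 h. Proliferation by 0.5 μCi/well [3H]thymidine pulse.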

Mus musculus [6] = species on record: Mus musculus; assay: Immunosuppressive activity in BALB/c mouse CD4-positive T cells assessed as decrease in anti-CD3/CD28 stimulated IFN-gamma production at 1 to 10 uM after 24 hrs by ELISA; assay type: functional
In short: (§4)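 Purified splenic CD4+ T cells (negative selection, >98% pure) stimulated with anti-CD3 (5 μg/ml) plus anti-CD28 (2 μg/ml), with or without compound at 10, 3 and 1 μM, for 24 h. Supernatant IL-2 and IFN-γ measured by mouse ELISA kits.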

[7] = Immunosuppressive activity in BALB/c mouse CD4-positive T cells assessed as anti-CD3/CD28 stimulated CD25 expression at 3 uM by phycoerythrin staining-based flow cytometric analysis (reference value: 52.5%); assay type: functional
In short: (§5)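 Purified splenic CD4+ T cells stimulated with anti-CD3 (5 μg/ml) plus anti-CD28 (2 μg/ml) with or without compound at 10, 3 or 1 μM. Cells washed in PBS, stained with fixable viability dye eFluor 780 for 30 min at 4 °C, Fc-blocked with anti-CD16/CD32, stained with PE-CD25. CD25+ percentage read by flow cytometry.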

[8] = Immunosuppressive activity in BALB/c mouse CD4-positive T cells assessed as anti-CD3/CD28 stimulated CD25 expression at 10 uM by phycoerythrin staining-based flow cytometric analysis (reference value: 52.5%); assay type: functional; in short: as §5
[9] = Immunosuppressive activity in BALB/c mouse CD19-positive B cells assessed as inhibition of anti-IgM/CD40 -induced decrease in IgD expression by measuring mean fluorescence intensity at 3 uM by allophycocyanin staining-based flow cytometric analysis (reference value: 5084); assay type: functional
Mus musculus [10] = species on record: Mus musculus; assay: Immunosuppressive activity in BALB/c mouse CD4-positive T cells assessed as inhibition of anti-CD3/CD28 stimulated cell proliferation at 1 to 10 uM after 48 hrs by [3H]-thymidine uptake assay; assay type: functional
In short: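 CD4+ T cells isolated from BALB/c spleen by immunomagnetic negative selection (purity >98%). 4×10^5 cells/well on plate-coated anti-CD3 (5 μg/ml) plus anti-CD28 (2 μg/ml), with or without compound at 10, 3 and 1 μM, for 48 h. Proliferation read by 0.5 μCi/well [3H]thymidine pulse.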

[11] = Immunosuppressive activity in BALB/c mouse CD4-positive T cells assessed as anti-CD3/CD28 stimulated CD25 expression at 1 uM by phycoerythrin staining-based flow cytometric analysis (reference value: 52.5%); assay type: functional; in short: as §5
Mus musculus [12] = species on record: Mus musculus; assay: Immunosuppressive activity in BALB/c mouse CD4-positive T cells assessed as decrease in anti-CD3/CD28 stimulated IL-2 production at 1 to 10 uM after 24 hrs by ELISA; assay type: functional; in short: as §4
Mus musculus [13] = species on record: Mus musculus; assay: Immunosuppressive activity in BALB/c mouse CD19-positive B cells assessed as decrease in anti-IgM/CD40 stimulated IL-6 levels at 1 to 10 uM after 24 hrs by ELISA; assay type: functional; in short: as §3
[14] = Immunosuppressive activity in BALB/c mouse CD19-positive B cells assessed as inhibition of anti-IgM/CD40 -induced decrease in IgD expression by measuring mean fluorescence intensity at 10 uM by allophycocyanin staining-based flow cytometric analysis (reference value: 5084); assay type: functional
[15] = Immunosuppressive activity in BALB/c mouse CD19-positive B cells assessed as inhibition of anti-IgM/CD40 -induced decrease in IgD expression by measuring mean fluorescence intensity at 1 uM by allophycocyanin staining-based flow cytometric analysis (reference value: 5084); assay type: functional

COc1ccc(Br)c(-c2nc(Cc3c[nH]c4ccccc34)no2)c1
CC50 at 48 h [1]: 33.6 µM
IC50 (Splenocyte [2]): 6.9 µM
IC50 (Splenocyte [3]): 13.3 µM

COc1cc(-c2noc(C34CCC(N)(CC3)CC4)n2)cc(OC)c1OC
CC50 at 48 h [1]: 25.8 µM
IC50 (Splenocyte [2]): 4.1 µM
IC50 (Splenocyte [3]): 4.8 µM

COc1cc(-c2noc(C34CCC(NC(=O)OC(C)(C)C)(CC3)CC4)n2)cc(OC)c1OC
CC50 at 48 h [1]: 12.7 µM
IC50 (Splenocyte [2]): 3.6 µM
IC50 (Splenocyte [3]): 2.5 µM

COc1cc(-c2noc(Cc3c[nH]c4ccccc34)n2)cc(OC)c1OC
CC50 at 48 h [1]: > 50 µM
IC50 (Splenocyte [2]): 2.8 µM
IC50 (Splenocyte [3]): > 50 µM

COc1cccc(-c2nc(Cc3c[nH]c4ccccc34)no2)c1
CC50 at 48 h [1]: 18.4 µM
IC50 (Splenocyte [2]): 11.1 µM
IC50 (Splenocyte [3]): 18.5 µM

COc1cc(OC)cc(-c2nc(Cc3c[nH]c4ccccc34)no2)c1
CC50 at 48 h [1]: > 50 µM
IC50 (Splenocyte [2]): 13.9 µM
IC50 (Splenocyte [3]): > 50 µM

CCCCc1nc(Cc2c[nH]c3ccccc23)no1
CC50 at 48 h [1]: > 50 µM
IC50 (Splenocyte [2]): > 50 µM
IC50 (Splenocyte [3]): > 50 µM

COc1cc(-c2noc(-c3ccccc3)n2)cc(OC)c1OC
CC50 at 48 h [1]: > 50 µM
IC50 (Splenocyte [2]): > 50 µM
IC50 (Splenocyte [3]): > 50 µM

Fc1ccccc1-c1nc(Cc2c[nH]c3ccccc23)no1
CC50 at 48 h [1]: > 50 µM
IC50 (Splenocyte [2]): > 50 µM
IC50 (Splenocyte [3]): > 50 µM

COc1ccc(-c2nc(Cc3c[nH]c4ccccc34)no2)cc1
CC50 at 48 h [1]: > 50 µM
IC50 (Splenocyte [2]): > 50 µM
IC50 (Splenocyte [3]): > 50 µM

COc1cc(-c2noc(-c3ccc(NC(=O)OC(C)(C)C)cc3)n2)cc(OC)c1OC
CC50 at 48 h [1]: 9.2 µM
IC50 (Splenocyte [2]): 2.2 µM
IC50 (Splenocyte [3]): 1.6 µM

Clc1ccc(-c2noc(Cc3c[nH]c4ccccc34)n2)cc1
CC50 at 48 h [1]: 42.8 µM
IC50 (Splenocyte [2]): > 50 µM
IC50 (Splenocyte [3]): 22.6 µM

COc1cc(/C(N)=N/OC(=O)Cc2c[nH]c3ccccc23)cc(OC)c1OC
CC50 at 48 h [1]: 37.3 µM
IC50 (Splenocyte [2]): 10.4 µM
IC50 (Splenocyte [3]): 19.5 µM

Fc1ccc(-c2nc(Cc3c[nH]c4ccccc34)no2)c(C(F)(F)F)c1
CC50 at 48 h [1]: 40.6 µM
IC50 (Splenocyte [2]): 9.7 µM
IC50 (Splenocyte [3]): 15.7 µM

COc1cc(-c2noc(C34CC5CC(CC(C5)C3)C4)n2)cc(OC)c1OC
CC50 at 48 h [1]: 26.5 µM
IC50 (Splenocyte [2]): 18.8 µM
IC50 (Splenocyte [3]): 2.7 µM

COc1cc(-c2noc(-c3cccc(N)c3)n2)cc(OC)c1OC
CC50 at 48 h [1]: 8.2 µM
IC50 (Splenocyte [2]): 5.5 µM
IC50 (Splenocyte [3]): 7 µM

COc1cc(-c2nc(Cc3c[nH]c4ccccc34)no2)cc(OC)c1OC
Activity (Mus musculus [4]): Active
Activity (Mus musculus [5]): Active
CC50 at 48 h [1]: > 50 µM
Activity (Mus musculus [6]): Active
Activity [7]: 48.6%
Activity [8]: 22%
Flu intensity [9]: 6134
inhibition (Mus musculus [10]): Active
Activity [11]: 50.3%
Activity (Mus musculus [12]): Active
Activity (Mus musculus [13]): Active
IC50 (Splenocyte [2]): 3.1 µM
Flu intensity [14]: 6814
IC50 (Splenocyte [3]): 11 µM
Flu intensity [15]: 5640

COc1cc(-c2noc(-c3ccc(N)cc3)n2)cc(OC)c1OC
Activity (Mus musculus [4]): Active
Activity (Mus musculus [5]): Active
CC50 at 48 h [1]: > 50 µM
Activity (Mus musculus [6]): Active
Activity [7]: 38.3%
Activity [8]: 19%
Flu intensity [9]: 6866
inhibition (Mus musculus [10]): Active
Activity [11]: 52.2%
Activity (Mus musculus [12]): Active
Activity (Mus musculus [13]): Active
IC50 (Splenocyte [2]): 1.7 µM
Flu intensity [14]: 6995
IC50 (Splenocyte [3]): 0.8 µM
Flu intensity [15]: 5281
